Source: ChEMBL document CHEMBL4251713, “Bioassay- and Chemistry-Guided Isolation of Scalemic Caged Prenylxanthones from the Leaves of Garcinia bracteata” (2018)
Counter-ions that a name gives are not always drawn.

Tests used:
HL-60 = experiment: Growth inhibition of human HL60 cells measured after 3 days by trypan blue assay; type: functional; settings: HL-60, 72 h
Method in brief: (§1)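 Human leukemia cells exposed to compound for 3 days. Growth assessed by trypan blue method with total cell counts, and inhibition calculated relative to untreated control cells. GI50 taken as the concentration giving 50% growth inhibition. Doxorubicin hydrochloride and gambogic acid included as positive controls.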

K562 = experiment: Growth inhibition of human K562 cells measured after 3 days by trypan blue assay; type: functional; settings: K562, 72 h; method in brief: as §1

| Compound | GI50 (HL-60) | GI50 (K562) |
| --- | --- | --- |
| C=CC(C)(C)c1c(O)cc(O)c2c1O[C@]13[C@H](C2=O)[C@@H](OC)[C@@H]2C[C@H]1C(C)(C)O[C@@]3(/C=C/C(C)(C)O)C2=O | 8800 nM | 3800 nM |
| CC(C)=CCC12OC(C)(C)C3CC4(Oc5c(c(O)cc6c5C(C)(C)[C@@H](C)O6)C(=O)C4=CC31)C2=O (some centres undefined) | 700 nM | 1700 nM |
| C=CC(C)(C)c1c(O)cc(O)c2c1OC13C(=CC4CC1C(C)(C)OC3(CC=C(C)C)C4=O)C2=O (centres undefined) | 400 nM | 1000 nM |
| CC(C)=CC[C@@]12OC(C)(C)[C@H]3C[C@H](C=C4C(=O)c5c(O)cc6c(c5O[C@]431)C(C)(C)[C@H](CO)O6)C2=O | 1100 nM | 2100 nM |
| C=CC(C)(C)c1c(O)cc(OC)c2c1OC13C(C2=O)[C@@H](OC)[C@@H]2C[C@H]1C(C)(C)O[C@@]3(CC=C(C)C)C2=O (some centres undefined) | 3400 nM | 1600 nM |
| CC(C)=CC[C@@]12OC(C)(C)[C@H]3C[C@H](C=C4C(=O)c5c(O)cc6c(c5O[C@]431)C(C)(C)[C@@H](C)O6)C2=O | 1200 nM | 2100 nM |
| C=CC(C)(C)c1c(OC)cc(O)c2c1OC13C(=CC4CC1C(C)(C)OC3(CC=C(C)C)C4=O)C2=O (centres undefined) | 200 nM | 800 nM |
| C=CC(C)(C)c1c(O)cc(O)c2c1O[C@]13[C@H](C2=O)[C@@H](OCC)[C@@H]2C[C@H]1C(C)(C)OC3(CC=C(C)C)C2=O | 4500 nM | 2100 nM |
| C=CC(C)(C)c1c(OC)cc(O)c2c1OC13CC4C(C=C1C2=O)C(CC=C(C)C)(OC4(C)C)C3=O (centres undefined) | 1000 nM | 1500 nM |
| C=CC(C)(C)c1c(O)cc(O)c2c1O[C@]13CC4[C@H]([C@@H](OC)C1C2=O)[C@@](CC=C(C)C)(OC4(C)C)C3=O (some centres undefined) | 6500 nM | 3500 nM |
| CC(C)=CC[C@@]12OC(C)(C)[C@H]3C[C@H](C=C4C(=O)c5c(O)cc6c(c5O[C@]431)C(C)(C)[C@@H](CO)O6)C2=O | 1100 nM | 2100 nM |
| C=CC(C)(C)c1c(O)cc(O)c2c1OC13CC4C(C=C1C2=O)C(CC=C(C)C)(OC4(C)C)C3=O (centres undefined) | 800 nM | 1300 nM |
| CC(C)=CC[C@@]12OC(C)(C)C3C[C@H](C=C4C(=O)c5c(O)cc6c(c5O[C@]431)C(C)(C)[C@H](C)O6)C2=O | 1900 nM | 3600 nM |
| C=CC(C)(C)c1c(O)cc(O)c2c1O[C@]13C(C2=O)[C@@H](OC)[C@@H]2C[C@H]1C(C)(C)O[C@@]3(CC=C(C)C)C2=O (some centres undefined) | 7300 nM | 3400 nM |
| CC(C)=CCC12OC(C)(C)C3CC4(Oc5c(c(O)cc6c5C(C)(C)[C@H](C)O6)C(=O)C4=CC31)C2=O (some centres undefined) | 900 nM | 1600 nM |
| COc1cccc2c1C(=O)c1c(O)c3c(c(O)c1C2=O)C[C@@](O)(C(=O)CO)C[C@@H]3O[C@H]1C[C@H](N)[C@H](O)[C@H](C)O1 [DOXORUBICIN HYDROCHLORIDE] | 20 nM | 20 nM |
| CC(C)=CCC[C@]1(C)C=Cc2c(O)c3c(c(CC=C(C)C)c2O1)O[C@]12C(=C[C@@H]4C[C@H]1C(C)(C)O[C@@]2(C/C=C(/C)C(=O)O)C4=O)C3=O [GAMBOGIC ACID] | 300 nM | 600 nM |
